Only some compounds are listed: those with a hit (about 2.9% of all), similar ones and a draw of the others.
CAL PDZ FP-1: untagged CAL PDZ binding inhibitors, primary screen, biochemical, fluorescence polarization, HTS | AID 602252, 2012 | actives 0.92% (n = 300,000) | Golgi-associated PDZ and coiled-coil motif-containing protein (Homo sapiens), Q9HD26 | inhibition, % at 24.9 µM | purified CAL PDZ, TMR-peptide fluorescence polarization, 1 h;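 active = mean inhibition of at least 30% with at least half of replicates also reaching 30%; inconclusive = no clear call, values can overlap the other calls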;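 also: 0% = DMSO neutral control and 100% = excess unlabeled competitor peptide PRC23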
ERAP1 HTS inh: human ERAP1 aminopeptidase inhibitors, primary screen, biochemical, single point, plate reader | recombinant ERAP1, Leu-AMC fluorescence, 60 min | actives 0.15% (n = 340,000) | AID 652197, 2013 | inhibition, % at 10.7 µM;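 active = mean replicate inhibition of at least 30%, or all replicates individually reaching that 30% level; inactive = mean below 30% and not every replicate reaching it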;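 also: 0% = neutral control wells and 100% = L-leucinethiol positive control wells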
Target sequence (Q9NZ08 whole entry, looked up): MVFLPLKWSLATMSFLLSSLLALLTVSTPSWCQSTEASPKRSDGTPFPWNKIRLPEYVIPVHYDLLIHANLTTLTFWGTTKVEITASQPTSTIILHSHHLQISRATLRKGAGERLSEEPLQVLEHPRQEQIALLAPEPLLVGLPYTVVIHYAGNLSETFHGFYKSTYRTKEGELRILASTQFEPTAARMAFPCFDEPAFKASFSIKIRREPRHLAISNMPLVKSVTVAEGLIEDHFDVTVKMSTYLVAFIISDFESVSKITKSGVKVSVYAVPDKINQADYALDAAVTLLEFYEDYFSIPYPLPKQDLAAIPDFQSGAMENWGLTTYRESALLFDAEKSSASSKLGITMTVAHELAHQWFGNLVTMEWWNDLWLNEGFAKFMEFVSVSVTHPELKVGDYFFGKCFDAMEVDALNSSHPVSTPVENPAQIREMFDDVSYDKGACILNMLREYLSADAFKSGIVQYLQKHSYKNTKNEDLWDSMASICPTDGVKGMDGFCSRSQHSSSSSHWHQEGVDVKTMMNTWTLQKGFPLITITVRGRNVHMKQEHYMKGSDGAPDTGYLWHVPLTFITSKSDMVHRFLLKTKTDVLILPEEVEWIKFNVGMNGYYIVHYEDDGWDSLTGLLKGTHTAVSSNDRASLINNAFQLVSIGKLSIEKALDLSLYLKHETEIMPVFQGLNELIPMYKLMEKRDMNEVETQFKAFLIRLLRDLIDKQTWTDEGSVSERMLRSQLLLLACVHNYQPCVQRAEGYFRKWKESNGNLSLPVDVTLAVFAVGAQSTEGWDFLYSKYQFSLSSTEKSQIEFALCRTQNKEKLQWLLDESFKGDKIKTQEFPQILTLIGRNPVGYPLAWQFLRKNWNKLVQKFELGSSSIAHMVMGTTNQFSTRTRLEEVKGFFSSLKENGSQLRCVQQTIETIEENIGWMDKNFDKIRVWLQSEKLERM
SIRT5 block: SIRT5 desuccinylase inhibitors, primary screen, biochemical, fluorescence imaging, single point, set 5; inhibition, % at 15 µM; Purified SirT5, succinyl-peptide AMC, trypsin-coupled fluorescence; actives 1.1% (n = 330,000); in the data active = inhibition above about 15%; inconclusive = no clear call, values can overlap the other calls
DENV2 CPE: inhibitors of DENV2 cytopathic effect, primary screen, cell-based, plate reader, single concentration; DENV2-infected cells, cytopathic effect rescue; CPE inhibition, % at 9.99 µM; actives 1.7% (n = 350,000); in the data active = CPE inhibition above about 20%, passing the limit was not always enough; inconclusive = no clear call, values can overlap the other calls; tested in BHK-21 cells;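 also: 0% = median of neutral control wells and 100% = median of positive control wells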
S100A4 inh HTS: inhibitors of S100A4-myosin IIA peptide binding, primary screen, biochemical, fluorescence polarization, TAMRA-MyoIIA peptide. Protein S100-A4 (Homo sapiens), P26447. inhibition, % at 10.7 µM. actives 0.14% (n = 360,000). AID 652163, 2013;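 active = mean inhibition of at least 70% across replicates, with every replicate also reaching that level; inconclusive = mean inhibition reaches 70% but some replicates fall short; inactive = mean inhibition below 70%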
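assay system = human S100A4 monomer with TAMRA-labelled myosin IIA peptide | also added = labelled myosin peptide probe, 5 nM | incubation = 5 min between mix addition and reading | control set = DMSO and TFP controls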
CAL PDZ FP-2: CAL PDZ peptide-binding inhibitors, primary screen, biochemical, fluorescence polarization, Cer-tagged CAL PDZ, HTS; Golgi-associated PDZ and coiled-coil motif-containing protein (Homo sapiens), Q9HD26; purified CAL PDZ, TMR-peptide fluorescence polarization, 1 h; inhibition, % at 20 µM; actives 0.02% (n = 330,000); AID 504414, 2011;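 active = highest replicate inhibition of at least 40%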;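 also: plate controls were DMSO neutral control wells for no effect and unlabeled competitor peptide control wells for full effect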
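Test system: purified CerCALP PDZ construct; Compound dosing: one concentration, 20 µM compound; Also added: TMR-labelled reporter peptide T*-PRC34 bound in PDZ groove; Read-out: inhibition from polarization loss; Controls: unlabelled peptide and DMSO controls; Signal: FP readout, S and P plane fluorescence; Incubation: 1 h at RT.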
Starred values were filed as active, the others as inactive; ? = inconclusive; . = no result shown; ! = not confirmed by another sample.

SMILES	CAL PDZ FP-1	ERAP1 HTS inh	SIRT5 block	DENV2 CPE	S100A4 inh HTS	CAL PDZ FP-2
COc1ccc(-c2sc3cc4c(cc3c2C#Cc2cncn2C)OCO4)cc1	-4.9	1.2	.	34.2*	-1.4	1.2
COc1ccc(Br)cc1CN1CCCC(C(=O)N2CCCCC2)C1 (stereo unspecified)	-2.0	.	.	.	.	-0.1
C[C@H](CO)N1C[C@H](C)[C@H](CN(C)Cc2ccc(C(F)(F)F)cc2)Oc2ccc(NC(=O)NC3CCCCC3)cc2CC1=O	.	0.1	0.9	9.5	7.3	.
O=C(CN1CCOCC1)N1CCCCN2[C@H](C1)[C@H](c1ccc(C#Cc3ccccc3F)cc1)[C@@H]2CO	.	-3.1	-2.1	43.2*	-14.4	.
Nc1ccc(C(CC(=O)O)n2cccc2)cc1 (stereo unspecified)	-1.6	2.2	21.0*	-3.3	-8.8	-2.3
CN(C)CCCN1c2ccccc2Sc2ccc3ccccc3c21	0.4	-0.2	-1.2	42.6*	-3.0	6.9
C=C1CCN(C(CC(C)C)C(=O)OC)S(=O)(=O)c2ccccc21 (stereo unspecified)	0.4	0.9	-3.0	-7.4	-4.3	0.3
CC(C)CC#Cc1ccc2c(c1)O[C@@H](CN(C)C(=O)NC1CCCC1)[C@H](C)CN([C@@H](C)CO)S2(=O)=O	.	0.5	15.8*	5.0	-2.7	.
CC(=O)OC1COC(n2ccc3ccccc32)C(OC(C)=O)C1OC(C)=O (stereo unspecified)	0.5	.	.	.	.	0.2
COC(=O)c1c(NC(=O)CSc2n[nH]c(N)n2)sc(C)c1C	0.5	.	.	.	.	0.8
COc1cc(NC(=O)c2cccs2)c(OC)cc1NC(=O)c1cccs1	3.0	.	.	.	.	-1.7
CCC(=O)N[C@@H]1C=C[C@H](CC(=O)NCCN2CCCCC2)O[C@H]1CO	.	0.5	-3.6	-0.4	0.4	.
Cc1nn(C)cc1NC(=O)C[C@@H]1CC[C@@H]2[C@H](COc3ccc(NC(=O)C(C)C)cc3C(=O)N2C)O1	.	.	.	3.5	.	.
Cc1cc(C)n2c(NC3CCCC3)c(-c3cccnc3)nc2n1	.	-4.3	.	22.1*	-2.0	.
C[C@@H]1CN([C@@H](C)CO)C(=O)c2cccc(NC(=O)C3CCCCC3)c2O[C@@H]1CN(C)S(=O)(=O)c1ccc(F)cc1	.	-0.9	3.6	15.1	-0.1	.
O=C(O)Cc1c[nH]c2cccc(O)c12	6.6	1.8	33.2*	-5.4	-1.8	-3.5
CCC(=O)N1CC[C@@H]2[C@@H](CO)Nc3ccc(-c4ccc(OC)cc4)cc3[C@@H]21	.	.	.	130.7*	.	.
O=C(Nc1ccccc1C(=O)Nc1ccccn1)c1ccc([N+](=O)[O-])cc1	42.8*	6.9	-1.1	4.8	0.1	0.4
COc1ccc2c3c(n(C)c2c1)[C@@H](CO)N(C(=O)C1CCCC1)CC31CN(C(=O)Nc2cccc(F)c2)C1	.	0.6	2.3	77.3*	-3.6	.
C[C@@H]1CN([C@@H](C)CO)C(=O)Cc2cc(NC(=O)C3CC3)ccc2O[C@@H]1CN(C)Cc1ccc(Oc2ccccc2)cc1	.	3.0	2.5	0.3	-2.9	.
C[C@H]1CN([C@@H](C)CO)C(=O)Cc2cc(NS(=O)(=O)c3ccc(F)cc3)ccc2O[C@H]1CN(C)CC1CCCCC1	.	5.3	16.6*	3.7	38.7	.
CCNC(=O)Nc1ccc2c(c1)C(=O)N(C)[C@@H]1CC[C@@H](CC(=O)Nc3ccccc3)O[C@@H]1CO2	.	3.4	3.9	?	0.5	.
Cc1nc2nc(-c3ccccc3)cn2nc1C	-2.6	-20.4	21.5*	19.9	-14.8	0.2
COc1ccc(CNC(=O)C[C@@H]2C=C[C@H](NS(=O)(=O)c3cccc(OC)c3)[C@H](CO)O2)cc1	.	0.3	2.8	-0.5	4.7	.
O=C(Nc1ccccc1N1CCCCC1)c1ccc(Cl)c([N+](=O)[O-])c1	.	0.8	-0.7	2.5	-1.3	0.1
SMILES	CAL PDZ FP-1	ERAP1 HTS inh	SIRT5 block	DENV2 CPE	S100A4 inh HTS	CAL PDZ FP-2
Cc1ccc(C=NNc2nc3c([nH]2)c(=O)n(C)c(=O)n3C)cc1	0.5	6.3	.	-2.9	-1.5	-0.1
CN(C)C(=O)C[C@H]1CC[C@H]2[C@@H](COC[C@@H](O)CN2CC2CC2)O1	.	-4.8	13.2	?	5.3	.
Cc1ccc(S(=O)(=O)NC[C@H]2CC[C@H]3[C@H](CN3Cc3ccccc3C(=O)O)O2)cc1	.	-0.9	0.8	1.4	-9.7	.
CC[n+]1c(/C=C2/C=C(C)CC(C)C2)sc2ccccc21 (stereo unspecified)	16.6	7.9	-3.4	10.6	-8.0	-0.6
O=S(=O)(N/N=C\c1cccc(F)c1)c1ccccc1	6.6	2.1	-0.9	7.4	1.0	-1.6
CCN(CC)S(=O)(=O)c1ccc(NC(=S)NC(=O)CC(C)C)cc1	111.9*	-1.4	33.1*	5.2	-7.8	-2.1
CN1c2ccc(-c3ccccc3F)cc2[C@@H]2[C@@H](CCN2S(=O)(=O)c2ccc(F)cc2)[C@H]1CO	.	.	5.3	19.9	3.9	.
COc1ccc(NC(=O)Nc2cccc3c2O[C@@H](CN(C)S(C)(=O)=O)[C@H](C)CN([C@H](C)CO)C3=O)cc1	.	1.6	-1.8	?	5.7	.
COc1ccc(CN(C)C[C@@H]2OCCCC[C@@H](C)Oc3ccc(NS(=O)(=O)c4ccc(Cl)cc4)cc3C(=O)N([C@H](C)CO)C[C@@H]2C)cc1	.	-2.1	5.2	3.2	-3.7	.
CCn1c(SCC(=O)NC2CCCCC2)nc2ccccc2c1=O	0.2	54.7*	0.0	19.2	-1.1	-1.3
O=C(CNC(=O)c1ccc(Cl)cc1Cl)OCc1cn2cc(Br)ccc2n1	-0.6	-1.6	0.6	-6.7	74.3*	0.4
C[C@@H]1CN([C@@H](C)CO)C(=O)c2cc(NC(=O)Nc3cccc4ccccc34)ccc2O[C@@H](C)CCCCO[C@H]1CN(C)CC1CCCCC1	.	-3.0	6.1	28.2*	-8.0	.
O=C(CCN1C(=O)/C(=C/c2cccs2)SC1=S)Nc1ccc(O)cc1	-4.8	0.0	-0.9	-1.5	5.1	0.3
